Assays:
[1] = Clearance in human hepatocytes relative to hepatic blood flow; assay type: ADME, cell-based, Liver, Hepatocyte; details: read-out: CLH
[2] = Clearance in rat hepatocytes relative to hepatic blood flow; assay type: ADME, cell-based, Liver, Hepatocyte; details: read-out: CLH
[3] = target: T1, Nuclear receptor ROR-alpha (Homo sapiens, UniProt P35398); assay: Inverse agonist activity at Gal4 DNA binding domain-tagged human RORalpha expressed in HEK293T cells assessed as effect on receptor-mediated transcriptional activity by luciferase reporter gene assay; assay type: cell-based, HEK-293T
T1 sequence (P35398 whole entry): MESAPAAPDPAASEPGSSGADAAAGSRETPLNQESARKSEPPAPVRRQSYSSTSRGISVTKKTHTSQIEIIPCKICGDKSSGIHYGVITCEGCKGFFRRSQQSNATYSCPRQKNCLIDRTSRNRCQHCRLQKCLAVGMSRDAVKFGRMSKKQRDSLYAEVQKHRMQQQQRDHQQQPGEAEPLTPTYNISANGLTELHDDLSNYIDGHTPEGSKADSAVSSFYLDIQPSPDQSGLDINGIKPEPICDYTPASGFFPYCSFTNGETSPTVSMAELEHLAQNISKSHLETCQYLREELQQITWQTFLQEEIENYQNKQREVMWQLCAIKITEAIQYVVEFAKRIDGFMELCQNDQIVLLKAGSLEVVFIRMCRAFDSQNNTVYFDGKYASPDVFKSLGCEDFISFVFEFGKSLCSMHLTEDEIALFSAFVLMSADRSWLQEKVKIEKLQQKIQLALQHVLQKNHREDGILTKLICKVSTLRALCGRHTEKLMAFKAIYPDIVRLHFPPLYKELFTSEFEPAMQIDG
In short: (§1)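 Gal4 reporter assay in 293T cells with the same format as the RORγ Gal4 assay, using Gal4DBD:RORαLBD or Gal4DBD:RORβLBD constructs. Transfection, then compound treatment, then lysis and dual-flash luciferase luminescence. Activity measured in dose-response.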

[4] = target: T2, Nuclear receptor ROR-beta (Homo sapiens, UniProt Q92753); assay: Inverse agonist activity at Gal4 DNA binding domain-tagged human RORbeta expressed in HEK293T cells assessed as effect on receptor-mediated transcriptional activity by luciferase reporter gene assay; assay type: cell-based, HEK-293T; in short: as §1
T2 sequence (Q92753 whole entry): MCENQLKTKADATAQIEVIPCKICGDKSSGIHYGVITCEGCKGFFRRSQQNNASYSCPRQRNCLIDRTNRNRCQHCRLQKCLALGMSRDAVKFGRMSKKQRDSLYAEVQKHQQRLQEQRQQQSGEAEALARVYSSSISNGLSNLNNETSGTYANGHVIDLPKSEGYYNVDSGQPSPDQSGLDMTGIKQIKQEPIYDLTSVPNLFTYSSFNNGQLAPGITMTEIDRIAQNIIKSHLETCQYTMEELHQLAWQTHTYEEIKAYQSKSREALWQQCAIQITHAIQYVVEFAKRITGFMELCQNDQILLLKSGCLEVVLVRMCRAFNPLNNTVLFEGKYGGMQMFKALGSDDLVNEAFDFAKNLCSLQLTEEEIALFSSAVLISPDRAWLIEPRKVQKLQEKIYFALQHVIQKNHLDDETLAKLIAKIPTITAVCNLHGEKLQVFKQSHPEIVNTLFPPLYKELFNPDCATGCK

[5] = target: T3, Nuclear receptor subfamily 1 group I member 2 (Homo sapiens, UniProt O75469); assay: Antagonist activity at Gal4 DNA binding domain-tagged human PXR ligand binding domain expressed in HEK293 cells assessed as inhibition of receptor-mediated transcriptional activity by luciferase reporter gene assay; assay type: cell-based
T3 sequence (O75469 whole entry): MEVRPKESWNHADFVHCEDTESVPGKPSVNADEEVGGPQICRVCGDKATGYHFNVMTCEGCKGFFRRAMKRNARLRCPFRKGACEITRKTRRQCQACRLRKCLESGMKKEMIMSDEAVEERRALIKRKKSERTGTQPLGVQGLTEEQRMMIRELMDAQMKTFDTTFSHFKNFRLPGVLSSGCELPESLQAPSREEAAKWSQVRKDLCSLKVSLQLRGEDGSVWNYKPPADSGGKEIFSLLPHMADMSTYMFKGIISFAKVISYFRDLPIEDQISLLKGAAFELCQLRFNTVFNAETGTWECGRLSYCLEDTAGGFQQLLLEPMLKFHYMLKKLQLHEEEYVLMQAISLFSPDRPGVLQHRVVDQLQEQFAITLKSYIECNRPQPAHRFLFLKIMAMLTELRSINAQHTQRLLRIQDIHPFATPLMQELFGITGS
In short: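 Screened by ChemPartner in HEK293 cells transiently co-transfected with a Gal4DBD-human NR LBD construct and a UAS-Luc reporter. Run in antagonist mode, read as % inhibition at a single concentration. Commercial reference compounds were run alongside in the same assay.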

[6] = target: T3, Nuclear receptor subfamily 1 group I member 2; assay: Agonist activity at Gal4 DNA binding domain-tagged human PXR ligand binding domain expressed in HEK293 cells assessed as activation of receptor-mediated transcriptional activity by luciferase reporter gene assay; assay type: cell-based
In short: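 Screened by ChemPartner as a cell-based transient co-transfection reporter assay in HEK293 cells, using a Gal4DBD-human NR LBD construct with UAS-Luc. Run in agonist mode, read as % activation at a single concentration. Commercial reference compounds were profiled in the same assay for validation.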

[7] = Half life in rat at 2 mg/kg, iv; assay type: ADME, organism-based; details: in vivo
In short: (§2)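 Rats dosed at 2.0 mg/kg intravenously in SPEW vehicle. Plasma exposure profiled for T1/2 and Cmax.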

[8] = AUC (infinity) in rat at 2 mg/kg, iv; assay type: ADME, organism-based; design: dose 2 mg/kg, time infinity, route intravenous; details: in vivo
In short: (§3)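 Rat PK; iv dosing at 2.0 mg/Kg in SPEW vehicle, oral dosing at 10 mg/Kg in 0.1% CMC-0.2%Tween; AUCinf reported in ng*hr/mL.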

[9] = AUC (infinity) in rat at 10 mg/kg, po; assay type: ADME, organism-based; design: dose 10 mg/kg, route oral, time infinity; details: in vivo; in short: as §3
[10] = Cmax in rat at 2 mg/kg, iv; assay type: ADME, organism-based; design: dose 2 mg/kg, route intravenous; details: in vivo; in short: as §2
[11] = Cmax in rat at 10 mg/kg, po; assay type: ADME, organism-based; design: dose 10 mg/kg, route oral; details: in vivo
Rattus norvegicus = assay: Clearance in rat at 2 mg/kg, iv relative to hepatic blood flow; assay type: ADME, organism-based, Liver; details: in vivo
In short: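 Rats given 2.0 mg/kg iv in SPEW vehicle. Clearance is expressed as % of hepatic blood flow (%Qh).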

[12] = Oral bioavailability in rat at 10 mg/kg; assay type: ADME, organism-based; details: in vivo

hepatic extraction ratio [1]: 0.51
hepatic extraction ratio [2]: 0.65
EC50 [3]: 8.36 µM
EC50 [4]: 1.93 µM
inhibition (INH) [5]: < 50%
Activity [6]: < 50%
half-life [7]: 9.6 h
AUC(0-inf) [8]: 1540 ng·h/mL
AUC(0-inf) [9]: 3130 ng·h/mL
Cmax [10]: 2740 ng/mL
Cmax [11]: 1210 ng/mL
CLH (Rattus norvegicus): 40%
bioavailability [12]: 41%
SMILES: [2H]C([2H])([2H])N(C(=O)c1c(F)cccc1Cl)c1ccc(-c2cc(C(N)=O)ccc2Cl)cc1OCC(F)(F)F

— ChEMBL document CHEMBL3596154, “Discovery of biaryl carboxylamides as potent RORγ inverse agonists” (Bioorg Med Chem Lett, 2015)
